From ChEMBL document CHEMBL4033747, “Design and synthesis of a novel inhibitor of T. Viride chitinase through an in silico target fishing protocol” (Bioorg Med Chem Lett, 2017)
pIC50, pKi: −log10 of the molar value. Converted amounts (≈) assume the structure as drawn.

Columns and labels:
Chitinase = Chitinase (Hypocrea rufa, UniProt D2K848); assay: Inhibition of Trichoderma viride chitinase incubated for 10 mins to 3 hrs using 4-nitrophenyl N-acetyl-beta-D-glucosaminide substrate by spectrophotometry
Outline: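 Commercial Trichoderma viride chitinase preincubated with varying inhibitor concentrations directly in the reading plate, room temperature, 3 h. Substrate 4-nitrophenyl N-acetyl-β-D-glucosaminide then added. […] IC50 and Ki calculated from these readings.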

[1] = tested on: Meyerozyma guilliermondii; assay: Antifungal activity against Candida guillermondii incubated for 24 hrs by visual and spectrophotometry method; type: functional
Pichia kudriavzevii = assay: Antifungal activity against Candida krusei incubated for 24 hrs by visual and spectrophotometry method; type: functional
Candida albicans = assay: Antifungal activity against Candida albicans incubated for 24 hrs by visual and spectrophotometry method; type: functional
Candida tropicalis = assay: Antifungal activity against Candida tropicalis incubated for 24 hrs by visual and spectrophotometry method; type: functional
Nakaseomyces glabratus = assay: Antifungal activity against Candida glabrata incubated for 24 hrs by visual and spectrophotometry method; type: functional
Candida parapsilosis = assay: Antifungal activity against Candida parapsilosis incubated for 24 hrs by visual and spectrophotometry method; type: functional; conditions: Lodderomyces parapsilosis
Kluyveromyces marxianus = assay: Antifungal activity against Candida kefyr incubated for 24 hrs by visual and spectrophotometry method; type: functional

Chitinase, sequence (D2K848 whole entry): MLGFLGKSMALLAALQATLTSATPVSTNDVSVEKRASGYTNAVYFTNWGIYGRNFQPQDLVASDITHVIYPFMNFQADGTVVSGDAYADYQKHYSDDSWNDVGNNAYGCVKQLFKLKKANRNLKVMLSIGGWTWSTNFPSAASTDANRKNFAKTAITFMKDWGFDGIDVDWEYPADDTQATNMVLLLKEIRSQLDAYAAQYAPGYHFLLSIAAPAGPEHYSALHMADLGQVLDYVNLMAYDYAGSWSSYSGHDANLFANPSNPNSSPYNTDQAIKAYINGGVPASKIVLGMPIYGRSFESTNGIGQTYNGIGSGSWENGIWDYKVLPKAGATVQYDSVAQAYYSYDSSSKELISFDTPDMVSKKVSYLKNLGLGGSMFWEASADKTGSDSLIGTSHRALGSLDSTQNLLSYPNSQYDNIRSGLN

SMILES	pIC50 (Chitinase)	pKi (Chitinase)	MIC90 [1]	MIC90 (Pichia kudriavzevii)	MIC90 (Candida albicans)	MIC90 (Candida tropicalis)	MIC90 (Nakaseomyces glabratus)	MIC90 (Candida parapsilosis)	MIC90 (Kluyveromyces marxianus)
C/C=C/CNC(=N)NCCCCCCCCN1CCCCCOc2ccccc2CNC(=N)NC1=O	4.26	4.75							
N=C(NCCCCCCCCN1CCCCCCCCNC(=N)NC1=O)NCC1CC1	3.89	4.38							
C/C=C/CNC(=N)NCCCCCCCCN1CCCCCCOc2ccccc2CNC(=N)NC1=O	4.45	4.85	2 µg/mL (≈ 3.89 µM)	4 µg/mL (≈ 7.79 µM)	4 µg/mL (≈ 7.79 µM)	1 µg/mL (≈ 1.95 µM)	16 µg/mL (≈ 31.1 µM)	2 µg/mL (≈ 3.89 µM)	2 µg/mL (≈ 3.89 µM)
CCNC(=N)NCCCCCCN1CCCCCCCCNC(=N)NC1=O	3.85	4.34							
C/C=C/CNC(=N)NCCCCCCN1CCCCCCCCNC(=N)NC1=O	3.95	4.45							
C=C(C)CNC(=N)NCCCCCCN1CCCCCCCCNC(=N)NC1=O	3.97	4.46							
C#CCNC(=N)NCCCCCCN1CCCCCCCCNC(=N)NC1=O	4.01	4.50							
CNC(=O)NC(=N)NCCCCCCCCN1CCCCCCOc2ccccc2CNC(=N)NC1=O	6.17	6.66	25 µg/mL (≈ 48.4 µM)	12 µg/mL (≈ 23.2 µM)	25 µg/mL (≈ 48.4 µM)	12 µg/mL (≈ 23.2 µM)	25 µg/mL (≈ 48.4 µM)	25 µg/mL (≈ 48.4 µM)	6 µg/mL (≈ 11.6 µM)
C/C=C/CNC(=N)NCCCCCCCCN1CCCCCCCCNC(=N)NC1=O	3.80	4.29							
